Reference: ChEMBL document CHEMBL4689842, “EUbOPEN Chemogenomics Library wave 1” (2021)
Values joined by “and” are separate entries in the source; they are usually repeats but may differ in a detail not shown here. Identical values can stand only once.

Test system: U2OS
Assay: Multiplex assay against U2OS
Assay type: toxicity, cell-based
Conditions: human
Outline: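 Cells were classed with CellPathfinder machine-learning gating, first as Hoechst high-intensity objects or normal cells, then (normal cells) as healthy, pyknosed or fragmented nuclei, and finally (pyknosed cells) as mitotic or apoptotic. Staining of live cells at seeding used Hoechst33342, BioTracker Green Microtubule Cytoskeleton Dye, MitoTracker Red and Annexin V Alexa Fluor 680, with imaging on a CQ1 microscope at 37°C and 5% CO2 after compound addition. Tubulin, mitochondrial-mass and membrane-permeability phenotypes are per cents of healthy-nucleus cells.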

[1] = 12 h, 1 µM, compound concentration 1 uM, replicate 1
[2] = 12 h, 1 µM, compound concentration 1 uM, replicate 2
[3] = 12 h, 10 µM, compound concentration 10 uM, replicate 1
[4] = 12 h, 10 µM, compound concentration 10 uM, replicate 2
[5] = 24 h, 1 µM, compound concentration 1 uM, replicate 1
[6] = 24 h, 1 µM, compound concentration 1 uM, replicate 2
[7] = 24 h, 10 µM, compound concentration 10 uM, replicate 1
[8] = 24 h, 10 µM, compound concentration 10 uM, replicate 2
[9] = 48 h, 1 µM, compound concentration 1 uM, replicate 1
[10] = 48 h, 1 µM, compound concentration 1 uM, replicate 2
[11] = 48 h, 10 µM, compound concentration 10 uM, replicate 1
[12] = 48 h, 10 µM, compound concentration 10 uM, replicate 2

In the case of `CN(C)C(=O)C(CCN1CCC(O)(c2ccc(Cl)cc2)CC1)(c1ccccc1)c1ccccc1.Cl` [LOPERAMIDE HYDROCHLORIDE], the “Population Apoptotic (%)” value [1] is reported as 37%, the “Population Fragmented Nuclei (%)” value [1] is reported as 11% and the “Population Healthy Nuclei (%)” value [1] is reported as 69%. The “Population Hoechst High Intensity Objects (%)” value [1] was 4%, the “Population Membrane Permeable-Phenotype (%)” value [1] was 5% and the “Population Mitochondria Different-Phenotype (%)” value [1] was 82%. The “Population Mitotic Cells (%)” value [1] was 62%, the “Population Normal (%)” value [1] was 95% and the “Population Pyknosed Nuclei (%)” value [1] was 19%. For the same compound, the “Population Tubulin-Different-Phenotype (%)” value [1] was 87%, the “Total Cell Count” value [1] was 181 and the “Population Apoptotic (%)” value [2] was 25%. The “Population Fragmented Nuclei (%)” value [2] was 5%, the “Population Healthy Nuclei (%)” value [2] was 88% and the “Population Hoechst High Intensity Objects (%)” value [2] was 7%. For the same compound, the “Population Membrane Permeable-Phenotype (%)” value [2] was 11%, the “Population Mitochondria Different-Phenotype (%)” value [2] was 90% and the “Population Mitotic Cells (%)” value [2] was 75%. For the same compound, the “Population Normal (%)” value [2] was 92%, the “Population Pyknosed Nuclei (%)” value [2] was 6% and the “Population Tubulin-Different-Phenotype (%)” value [2] was 65%. The “Total Cell Count” value [2] was 55, the “Population Apoptotic (%)” value [3] was 66% and the “Population Fragmented Nuclei (%)” value [3] was 16%. For the same compound, the “Population Healthy Nuclei (%)” value [3] was 42%, the “Population Hoechst High Intensity Objects (%)” value [3] was 5% and the “Population Membrane Permeable-Phenotype (%)” value [3] was 77%. For the same compound, the “Population Mitotic Cells (%)” value [3] was 33%, the “Population Normal (%)” value [3] was 95% and the “Population Pyknosed Nuclei (%)” value [3] was 40%. The “Total Cell Count” value [3] was 129, the “Population Apoptotic (%)” value [4] was 82% and the “Population Fragmented Nuclei (%)” value [4] was 8%. The “Population Healthy Nuclei (%)” value [4] was 48%, the “Population Hoechst High Intensity Objects (%)” value [4] was 6% and the “Population Membrane Permeable-Phenotype (%)” value [4] was 94%. For the same compound, the “Population Mitochondria Different-Phenotype (%)” value [4] was 100%, the “Population Mitotic Cells (%)” value [4] was 17% and the “Population Normal (%)” value [4] was 93%. For the same compound, the “Population Pyknosed Nuclei (%)” value [4] was 43%, the “Population Tubulin-Different-Phenotype (%)” value [4] was 100% and the “Total Cell Count” value [4] was 64. For the same compound, the “Population Apoptotic (%)” value [5] was 60%, the “Population Fragmented Nuclei (%)” value [5] was 10% and the “Population Healthy Nuclei (%)” value [5] was 74%. The “Population Hoechst High Intensity Objects (%)” value [5] was 5%, the “Population Membrane Permeable-Phenotype (%)” value [5] was 6% and the “Population Mitochondria Different-Phenotype (%)” value [5] was 84%. For the same compound, the “Population Mitotic Cells (%)” value [5] was 40%, the “Population Normal (%)” value [5] was 94% and the “Population Pyknosed Nuclei (%)” value [5] was 14%. The “Population Tubulin-Different-Phenotype (%)” value [5] was 75%, the “Total Cell Count” value [5] was 222 and the “Population Apoptotic (%)” value [6] was 53%. For the same compound, the “Population Fragmented Nuclei (%)” value [6] was 5%, the “Population Healthy Nuclei (%)” value [6] was 71% and the “Population Hoechst High Intensity Objects (%)” value [6] was 4%. For the same compound, the “Population Membrane Permeable-Phenotype (%)” value [6] was 16%, the “Population Mitochondria Different-Phenotype (%)” value [6] was 89% and the “Population Mitotic Cells (%)” value [6] was 46%. For the same compound, the “Population Normal (%)” value [6] was 95%, the “Population Pyknosed Nuclei (%)” value [6] was 22% and the “Population Tubulin-Different-Phenotype (%)” value [6] was 62%. The “Total Cell Count” value [6] was 68, the “Population Apoptotic (%)” value [7] was 92% and the “Population Fragmented Nuclei (%)” value [7] was 23%. The “Population Healthy Nuclei (%)” value [7] was 18%, the “Population Hoechst High Intensity Objects (%)” value [7] was 4% and the “Population Membrane Permeable-Phenotype (%)” value [7] was 92%. For the same compound, the “Population Mitochondria Different-Phenotype (%)” value [7] was 100%, the “Population Mitotic Cells (%)” value [7] was 7% and the “Population Normal (%)” value [7] was 95%. The “Population Pyknosed Nuclei (%)” value [7] was 57%, the “Population Tubulin-Different-Phenotype (%)” value [7] was 100% and the “Total Cell Count” value [7] was 146. For the same compound, the “Population Apoptotic (%)” value [8] was 98%, the “Population Fragmented Nuclei (%)” value [8] was 10% and the “Population Healthy Nuclei (%)” value [8] was 26%. The “Population Hoechst High Intensity Objects (%)” value [8] was 10%, the “Population Membrane Permeable-Phenotype (%)” value [8] was 86% and the “Population Mitochondria Different-Phenotype (%)” value [8] was 95%. For the same compound, the “Population Mitotic Cells (%)” value [8] was 1%, the “Population Normal (%)” value [8] was 89% and the “Population Pyknosed Nuclei (%)” value [8] was 62%. For the same compound, the “Population Tubulin-Different-Phenotype (%)” value [8] was 95%, the “Total Cell Count” value [8] was 70 and the “Population Apoptotic (%)” value [9] was 60%. The “Population Fragmented Nuclei (%)” value [9] was 6%, the “Population Healthy Nuclei (%)” value [9] was 78% and the “Population Hoechst High Intensity Objects (%)” value [9] was 6%. The “Population Mitochondria Different-Phenotype (%)” value [9] was 72%, the “Population Mitotic Cells (%)” value [9] was 40% and the “Population Normal (%)” value [9] was 93%. For the same compound, the “Population Pyknosed Nuclei (%)” value [9] was 15%, the “Population Tubulin-Different-Phenotype (%)” value [9] was 59% and the “Total Cell Count” value [9] was 345. The “Population Apoptotic (%)” value [10] was 61%, the “Population Fragmented Nuclei (%)” value [10] was 7% and the “Population Healthy Nuclei (%)” value [10] was 68%. The “Population Hoechst High Intensity Objects (%)” value [10] was 3%, the “Population Membrane Permeable-Phenotype (%)” value [10] was 8% and the “Population Mitochondria Different-Phenotype (%)” value [10] was 65%. For the same compound, the “Population Mitotic Cells (%)” value [10] was 38%, the “Population Normal (%)” value [10] was 96% and the “Population Pyknosed Nuclei (%)” value [10] was 23%. For the same compound, the “Population Tubulin-Different-Phenotype (%)” value [10] was 47%, the “Total Cell Count” value [10] was 118 and the “Population Apoptotic (%)” value [11] was 98%. The “Population Fragmented Nuclei (%)” value [11] was 33%, the “Population Healthy Nuclei (%)” value [11] was 5% and the “Population Hoechst High Intensity Objects (%)” value [11] was 9%. For the same compound, the “Population Membrane Permeable-Phenotype (%)” value [11] was 100%, the “Population Mitochondria Different-Phenotype (%)” value [11] was 100% and the “Population Mitotic Cells (%)” value [11] was 1%. For the same compound, the “Population Normal (%)” value [11] was 90%, the “Population Pyknosed Nuclei (%)” value [11] was 61% and the “Population Tubulin-Different-Phenotype (%)” value [11] was 100%. For the same compound, the “Total Cell Count” value [11] was 177, the “Population Apoptotic (%)” value [12] was 100% and the “Population Fragmented Nuclei (%)” value [12] was 21%. The “Population Healthy Nuclei (%)” value [12] was 30%, the “Population Hoechst High Intensity Objects (%)” value [12] was 21% and the “Population Membrane Permeable-Phenotype (%)” value [12] was 95%. For the same compound, the “Population Mitotic Cells (%)” value [12] was 0%, the “Population Normal (%)” value [12] was 78% and the “Population Pyknosed Nuclei (%)” value [12] was 48%. For the same compound, the “Total Cell Count” value [12] was 92.
With `C[C@H]1Oc2cc(cnc2N)-c2c(nn(C)c2C#N)CN(C)C(=O)c2ccc(F)cc21` [LORLATINIB] the “Population Apoptotic (%)” value [1] was 53% and 37%, the “Population Healthy Nuclei (%)” value [1] was 88% and 89% and the “Population Hoechst High Intensity Objects (%)” value [1] was 2% and 3%. The “Population Membrane Permeable-Phenotype (%)” value [1] was 14%, the “Population Mitochondria Different-Phenotype (%)” value [1] was 20% and 32% and the “Population Mitotic Cells (%)” value [1] was 46% and 62%. The “Population Normal (%)” value [1] was 97% and 96%, the “Population Pyknosed Nuclei (%)” value [1] was 6% and 4% and the “Population Tubulin-Different-Phenotype (%)” value [1] was 15% and 22%. For the same compound, the “Total Cell Count” value [1] was 195 and 218, the “Population Apoptotic (%)” value [2] was 25% and 0% and the “Population Healthy Nuclei (%)” value [2] was 84% and 77%. The “Population Hoechst High Intensity Objects (%)” value [2] was 11% and 9%, the “Population Membrane Permeable-Phenotype (%)” value [2] was 15% and 8% and the “Population Mitochondria Different-Phenotype (%)” value [2] was 35% and 38%. For the same compound, the “Population Mitotic Cells (%)” value [2] was 75% and 100%, the “Population Normal (%)” value [2] was 88% and 90% and the “Population Pyknosed Nuclei (%)” value [2] was 10% and 2%. For the same compound, the “Population Tubulin-Different-Phenotype (%)” value [2] was 26% and 35%, the “Total Cell Count” value [2] was 129 and 122 and the “Population Apoptotic (%)” value [5] was 57% and 38%. For the same compound, the “Population Fragmented Nuclei (%)” value [5] was 6% and 5%, the “Population Healthy Nuclei (%)” value [5] was 86% and 87% and the “Population Hoechst High Intensity Objects (%)” value [5] was 2%. For the same compound, the “Population Membrane Permeable-Phenotype (%)” value [5] was 11% and 7%, the “Population Mitochondria Different-Phenotype (%)” value [5] was 22% and 25% and the “Population Mitotic Cells (%)” value [5] was 42% and 61%. For the same compound, the “Population Normal (%)” value [5] was 97%, the “Population Pyknosed Nuclei (%)” value [5] was 6% and 7% and the “Population Tubulin-Different-Phenotype (%)” value [5] was 16% and 28%. For the same compound, the “Total Cell Count” value [5] was 254 and 277, the “Population Apoptotic (%)” value [6] was 55% and 21% and the “Population Fragmented Nuclei (%)” value [6] was 9% and 18%. For the same compound, the “Population Healthy Nuclei (%)” value [6] was 81% and 70%, the “Population Hoechst High Intensity Objects (%)” value [6] was 9% and 6% and the “Population Membrane Permeable-Phenotype (%)” value [6] was 14% and 8%. The “Population Mitochondria Different-Phenotype (%)” value [6] was 33% and 41%, the “Population Mitotic Cells (%)” value [6] was 44% and 78% and the “Population Normal (%)” value [6] was 90% and 93%. The “Population Pyknosed Nuclei (%)” value [6] was 8% and 10%, the “Population Tubulin-Different-Phenotype (%)” value [6] was 31% and the “Total Cell Count” value [6] was 140 and 145.
